Measurements reported in ChEMBL document CHEMBL2086252, “Syntheses and evaluation of anticonvulsant activity of novel branched alkyl carbamates” (J Med Chem, 2012).
Active and inactive are the calls of the source.

How the values were obtained:
Mus musculus [1] = test: Anticonvulsant activity in albino CF1 mouse assessed as protection against maximal electroshock-induced seizures at 100 mg/kg, ip after 4 hrs; assay type: functional, organism-based; design: dose 100 mg/kg
How it was run: (§1)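 Mice dosed ip at 30, 100 or 300 mg/kg, then tested 0.5 h and 4 h after administration in the MES or scMet test. Protection was recorded as animals protected over animals tested. Neurotoxicity was recorded as motor impairment or sedation, as animals affected over animals tested.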

Mus musculus [2] = test: Neurotoxicity in albino CF1 mouse assessed as minimal motor impairment at 30 mg/kg, ip after 4 hrs by rotarod test; assay type: toxicity, organism-based; design: dose 30 mg/kg, route intraperitoneal; settings: in vivo; how it was run: as §1
Rattus norvegicus [3] = test: Anticonvulsant activity in Sprague-Dawley albino rat assessed as protection against maximal electroshock-induced seizures at 30 mg/kg, po after 4 hrs; assay type: functional, organism-based; design: dose 30 mg/kg
How it was run: (§2)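 Rats dosed orally. Anti-MES protection was scored as animals protected over animals tested at each time after dosing. Neurotoxicity was scored as motor impairment or sedation, as animals affected over animals tested.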

Rattus norvegicus [4] = test: Neurotoxicity in pilocarpine-induced status epilepticus Sprague-Dawley albino rat model assessed as minimal motor impairment at 100 mg/kg, ip after 2 hrs by rotarod test; assay type: toxicity, organism-based; design: dose 100 mg/kg, route intraperitoneal; settings: in vivo
Rattus norvegicus [5] = test: Neurotoxicity in pilocarpine-induced status epilepticus Sprague-Dawley albino rat model assessed as minimal motor impairment at 100 mg/kg, ip after 1 hr by rotarod test; assay type: toxicity, organism-based; design: dose 100 mg/kg, route intraperitoneal; settings: in vivo
Rattus norvegicus [6] = test: Neurotoxicity in Sprague-Dawley albino rat assessed as minimal motor impairment at 30 mg/kg, po by rotarod test; assay type: toxicity, organism-based; design: dose 30 mg/kg, route oral; settings: in vivo; how it was run: as §2
Mus musculus [7] = test: Anticonvulsant activity in albino CF1 mouse assessed as protection against subcutaneous metrazol-induced seizures at 300 mg/kg, ip after 0.5 hrs; assay type: functional, organism-based; design: dose 300 mg/kg; how it was run: as §1
Mus musculus [8] = test: Neurotoxicity in albino CF1 mouse assessed as minimal motor impairment at 100 mg/kg, ip after 0.5 hrs by rotarod test; assay type: toxicity, organism-based; design: dose 100 mg/kg, route intraperitoneal; settings: in vivo; how it was run: as §1
Mus musculus [9] = test: Anticonvulsant activity in albino CF1 mouse assessed as protection against subcutaneous metrazol-induced seizures at 100 mg/kg, ip after 4 hrs; assay type: functional, organism-based; design: dose 100 mg/kg; how it was run: as §1
Mus musculus [10] = test: Anticonvulsant activity in albino CF1 mouse assessed as protection against subcutaneous metrazol-induced seizures at 100 mg/kg, ip after 0.5 hrs; assay type: functional, organism-based; design: dose 100 mg/kg; how it was run: as §1
Rattus norvegicus [11] = test: Neurotoxicity in pilocarpine-induced status epilepticus Sprague-Dawley albino rat model assessed as minimal motor impairment at 100 mg/kg, ip after 0.5 hrs by rotarod test; assay type: toxicity, organism-based; design: dose 100 mg/kg, route intraperitoneal; settings: in vivo
Rattus norvegicus [12] = test: Anticonvulsant activity in Sprague-Dawley albino rat assessed as protection against maximal electroshock-induced seizures at 30 mg/kg, po after 15 mins; assay type: functional, organism-based; design: dose 30 mg/kg; how it was run: as §2
Rattus norvegicus [13] = test: Neurotoxicity in pilocarpine-induced status epilepticus Sprague-Dawley albino rat model assessed as minimal motor impairment at 30 mg/kg, ip after 0.25 hr by rotarod test; assay type: toxicity, organism-based; design: dose 30 mg/kg, route intraperitoneal; settings: in vivo
How it was run: (§3)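 Rat pilocarpine status epilepticus model: test carbamate given at 0 or 30 min after the first observed Racine stage 3 motor seizure, which marks SE onset. Neurotoxicity was scored within the same model.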

Rattus norvegicus [14] = test: Anticonvulsant activity in Sprague-Dawley albino rat assessed as protection against maximal electroshock-induced seizures at 30 mg/kg, po after 2 hrs; assay type: functional, organism-based; design: dose 30 mg/kg; how it was run: as §2
Rattus norvegicus [15] = test: Neurotoxicity in pilocarpine-induced status epilepticus Sprague-Dawley albino rat model assessed as minimal motor impairment at 100 mg/kg, ip after 0.25 hr by rotarod test; assay type: toxicity, organism-based; design: dose 100 mg/kg, route intraperitoneal; settings: in vivo
Rattus norvegicus [16] = test: Neurotoxicity in pilocarpine-induced status epilepticus Sprague-Dawley albino rat model assessed as minimal motor impairment at 300 mg/kg, ip after 0.5 hrs by rotarod test; assay type: toxicity, organism-based; design: dose 300 mg/kg, route intraperitoneal; settings: in vivo; how it was run: as §3
Mus musculus [17] = test: Anticonvulsant activity in albino CF1 mouse assessed as protection against maximal electroshock-induced seizures at 30 mg/kg, ip after 0.5 hrs; assay type: functional, organism-based; design: dose 30 mg/kg; how it was run: as §1
Mus musculus [18] = test: Neurotoxicity in albino CF1 mouse assessed as minimal motor impairment at 30 mg/kg, ip after 0.5 hrs by rotarod test; assay type: toxicity, organism-based; design: dose 30 mg/kg, route intraperitoneal; settings: in vivo; how it was run: as §1
Mus musculus [19] = test: Neurotoxicity in albino CF1 mouse assessed as minimal motor impairment at 300 mg/kg, ip after 0.5 hrs by rotarod test; assay type: toxicity, organism-based; design: dose 300 mg/kg, route intraperitoneal; settings: in vivo; how it was run: as §1
Rattus norvegicus [20] = test: Neurotoxicity in pilocarpine-induced status epilepticus Sprague-Dawley albino rat model assessed as minimal motor impairment at 30 mg/kg, ip after 0.5 hrs by rotarod test; assay type: toxicity, organism-based; design: dose 30 mg/kg, route intraperitoneal; settings: in vivo; how it was run: as §3
Mus musculus [21] = test: Anticonvulsant activity in albino CF1 mouse assessed as protection against maximal electroshock-induced seizures at 30 mg/kg, ip after 4 hrs; assay type: functional, organism-based; design: dose 30 mg/kg; how it was run: as §1
Rattus norvegicus [22] = test: Neurotoxicity in pilocarpine-induced status epilepticus Sprague-Dawley albino rat model assessed as minimal motor impairment at 300 mg/kg, ip after 2 hrs by rotarod test; assay type: toxicity, organism-based; design: dose 300 mg/kg, route intraperitoneal; settings: in vivo; how it was run: as §3
Rattus norvegicus [23] = test: Anticonvulsant activity in Sprague-Dawley albino rat assessed as protection against maximal electroshock-induced seizures at 30 mg/kg, po after 30 mins; assay type: functional, organism-based; design: dose 30 mg/kg; how it was run: as §2
Rattus norvegicus [24] = test: Neurotoxicity in pilocarpine-induced status epilepticus Sprague-Dawley albino rat model assessed as minimal motor impairment at 30 mg/kg, ip after 1 hr by rotarod test; assay type: toxicity, organism-based; design: dose 30 mg/kg, route intraperitoneal; settings: in vivo; how it was run: as §3
Mus musculus [25] = test: Anticonvulsant activity in albino CF1 mouse assessed as protection against subcutaneous metrazol-induced seizures at 300 mg/kg, ip after 4 hrs; assay type: functional, organism-based; design: dose 300 mg/kg; how it was run: as §1
Rattus norvegicus [26] = test: Neurotoxicity in pilocarpine-induced status epilepticus Sprague-Dawley albino rat model assessed as minimal motor impairment at 300 mg/kg, ip after 1 hr by rotarod test; assay type: toxicity, organism-based; design: dose 300 mg/kg, route intraperitoneal; settings: in vivo; how it was run: as §3
Rattus norvegicus [27] = test: Neurotoxicity in pilocarpine-induced status epilepticus Sprague-Dawley albino rat model assessed as minimal motor impairment at 300 mg/kg, ip after 0.25 hr by rotarod test; assay type: toxicity, organism-based; design: dose 300 mg/kg, route intraperitoneal; settings: in vivo; how it was run: as §3
Mus musculus [28] = test: Anticonvulsant activity in albino CF1 mouse assessed as protection against subcutaneous metrazol-induced seizures at 30 mg/kg, ip after 0.5 hrs; assay type: functional, organism-based; design: dose 30 mg/kg; how it was run: as §1
Rattus norvegicus [29] = test: Neurotoxicity in pilocarpine-induced status epilepticus Sprague-Dawley albino rat model assessed as minimal motor impairment at 100 mg/kg, ip after 4 hrs by rotarod test; assay type: toxicity, organism-based; design: dose 100 mg/kg, route intraperitoneal; settings: in vivo
Rattus norvegicus [30] = test: Neurotoxicity in pilocarpine-induced status epilepticus Sprague-Dawley albino rat model assessed as minimal motor impairment at 30 mg/kg, ip after 2 hrs by rotarod test; assay type: toxicity, organism-based; design: dose 30 mg/kg, route intraperitoneal; settings: in vivo; how it was run: as §3
Rattus norvegicus [31] = test: Neurotoxicity in pilocarpine-induced status epilepticus Sprague-Dawley albino rat model assessed as minimal motor impairment at 300 mg/kg, ip after 4 hrs by rotarod test; assay type: toxicity, organism-based; design: dose 300 mg/kg, route intraperitoneal; settings: in vivo; how it was run: as §3
Mus musculus [32] = test: Neurotoxicity in albino CF1 mouse assessed as minimal motor impairment at 100 mg/kg, ip after 4 hrs by rotarod test; assay type: toxicity, organism-based; design: dose 100 mg/kg, route intraperitoneal; settings: in vivo; how it was run: as §1
Rattus norvegicus [33] = test: Neurotoxicity in pilocarpine-induced status epilepticus Sprague-Dawley albino rat model assessed as minimal motor impairment at 30 mg/kg, ip after 4 hrs by rotarod test; assay type: toxicity, organism-based; design: dose 30 mg/kg, route intraperitoneal; settings: in vivo; how it was run: as §3
Rattus norvegicus [34] = test: Anticonvulsant activity in Sprague-Dawley albino rat assessed as protection against pilocarpine-induced status epilepticus at 130 mg/kg, ip administered 0 and 30 mins after status epilepticus onset
Mus musculus [35] = test: Anticonvulsant activity in albino CF1 mouse assessed as protection against subcutaneous metrazol-induced seizures at 30 mg/kg, ip after 4 hrs; assay type: functional, organism-based; design: dose 30 mg/kg; how it was run: as §1
Mus musculus [36] = test: Anticonvulsant activity in albino CF1 mouse assessed as protection against maximal electroshock-induced seizures at 300 mg/kg, ip after 0.5 hrs; assay type: functional, organism-based; design: dose 300 mg/kg; how it was run: as §1
Mus musculus [37] = test: Anticonvulsant activity in albino CF1 mouse assessed as protection against maximal electroshock-induced seizures at 300 mg/kg, ip after 4 hrs; assay type: functional, organism-based; design: dose 300 mg/kg; how it was run: as §1
Mus musculus [38] = test: Neurotoxicity in albino CF1 mouse assessed as minimal motor impairment at 300 mg/kg, ip after 4 hrs by rotarod test; assay type: toxicity, organism-based; design: dose 300 mg/kg, route intraperitoneal; settings: in vivo; how it was run: as §1

Measured: Activity

CC1(C)C(COC(N)=O)C1(C)C
Non-toxic: Mus musculus [2] | Rattus norvegicus [4] | Rattus norvegicus [6] | Mus musculus [8] | Rattus norvegicus [13] | Mus musculus [18] | Rattus norvegicus [20] | Rattus norvegicus [24] | Rattus norvegicus [29] | Rattus norvegicus [30] | Rattus norvegicus [31] | Mus musculus [32] | Rattus norvegicus [33] | Mus musculus [38]
active: Mus musculus [7] | Mus musculus [36]
inactive: Mus musculus [1] | Rattus norvegicus [3] | Mus musculus [9] | Mus musculus [10] | Rattus norvegicus [12] | Rattus norvegicus [14] | Mus musculus [17] | Mus musculus [21] | Rattus norvegicus [23] | Mus musculus [25] | Mus musculus [28] | Rattus norvegicus [34] | Mus musculus [35] | Mus musculus [37]
Toxic: Rattus norvegicus [5] | Rattus norvegicus [11] | Rattus norvegicus [15] | Rattus norvegicus [16] | Mus musculus [19] | Rattus norvegicus [22] | Rattus norvegicus [26] | Rattus norvegicus [27]
